In the library only some 1.3% were active in any assay of this set; here they are far more common.
PTPN22 inh 2 = blocks human PTPN22 phosphatase activity; Q9Y2R2; recombinant LYP catalytic domain, DiFMUP fluorescence; inhibition, % at 2 µM; 96,000 compounds, 0.21% hits;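 active = inhibition at 2 µM at or above a set limit, the screen mean plus 3 SD, cut at about 24% in these data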;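 also: 0% = DMSO with enzyme and 100% = enzyme fully blocked by orthovanadate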
LYP act = activators of human LYP (PTPN22) phosphatase. recombinant LYP, DiFMUP fluorescence; 0 = plate median, 100 = signal doubled. AID 697. 96,000 compounds, 0.11% hits. Q9Y2R2. activation, % at 2 µM;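 active = activation at 2 µM above a set limit, the mean plus 5 SD, cut at about 37% in these data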
EphB4 antag = antagonists of human EphB4-ephrin-B2 interaction. P54760. EphB4 LBD / TNYL-RAW-Alexa532 peptide, fluorescence polarization. inhibition, % at 7 µM. 97,000 compounds, 0.15% hits;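 active = inhibition above the screen-wide mean inhibition plus 3 SD, cut at about 15% in these data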;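 also: 0% = DMSO wells and 100% = excess unlabeled TNYL-RAW peptide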
Target sequence (P54760 whole entry, looked up, the tested form may be a part): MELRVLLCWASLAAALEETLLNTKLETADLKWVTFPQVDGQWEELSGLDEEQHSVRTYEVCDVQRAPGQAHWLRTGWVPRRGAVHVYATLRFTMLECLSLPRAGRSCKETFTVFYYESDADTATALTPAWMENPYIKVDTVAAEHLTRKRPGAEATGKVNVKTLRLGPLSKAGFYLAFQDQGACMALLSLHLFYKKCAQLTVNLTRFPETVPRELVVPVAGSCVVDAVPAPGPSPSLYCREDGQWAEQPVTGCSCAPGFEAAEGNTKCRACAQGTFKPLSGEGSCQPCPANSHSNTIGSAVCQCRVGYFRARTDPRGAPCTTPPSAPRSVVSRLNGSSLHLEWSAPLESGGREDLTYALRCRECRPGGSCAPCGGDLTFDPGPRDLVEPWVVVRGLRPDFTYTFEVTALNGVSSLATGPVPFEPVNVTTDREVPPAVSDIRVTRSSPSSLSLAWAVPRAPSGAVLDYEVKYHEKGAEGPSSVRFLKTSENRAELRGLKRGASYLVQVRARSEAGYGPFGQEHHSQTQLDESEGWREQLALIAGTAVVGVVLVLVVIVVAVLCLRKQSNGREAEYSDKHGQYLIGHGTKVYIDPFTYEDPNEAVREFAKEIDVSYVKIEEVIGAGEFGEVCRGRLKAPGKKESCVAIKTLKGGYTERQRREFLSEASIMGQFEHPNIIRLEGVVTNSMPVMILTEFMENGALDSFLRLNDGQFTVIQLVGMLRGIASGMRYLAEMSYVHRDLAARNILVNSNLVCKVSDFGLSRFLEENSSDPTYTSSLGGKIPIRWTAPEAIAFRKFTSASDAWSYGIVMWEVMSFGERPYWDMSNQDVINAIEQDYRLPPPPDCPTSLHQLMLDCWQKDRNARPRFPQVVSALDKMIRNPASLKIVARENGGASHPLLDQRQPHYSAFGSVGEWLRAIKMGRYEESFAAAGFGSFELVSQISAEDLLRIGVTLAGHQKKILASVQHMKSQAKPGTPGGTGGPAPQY
Rev-RRE block = disrupts HIV-1 Rev binding to RRE RNA. inhibition, % at 8 µM. 97,000 compounds, 0.79% hits. P05866. Rev peptide-RRE RNA binding, FRET;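 active = inhibition above the screen-wide mean plus 3 SD, cut at about 35% in these data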;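 also: 0% = median DMSO wells and 100% = median Neomycin B control wells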
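Assay system: Labelled RRE RNA duplex and labelled Rev peptide | Times: 5 min preincubation and 15 min binding, 25 °C | Detection: FRET, ex 480 nm, em 540 and 671 nm | Evaluation: % inhibition of FRET ratio versus controls | Benchmarks: DMSO wells as 0% and neomycin B wells as 100% inhibition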
LYP act confirm = confirmation of human LYP phosphatase activators; shares compounds with LYP act; Recombinant LYP, DIFMUP fluorescence, activation; zero set by plate's median compound well; activation, % at 2 µM; 100 tested, under 10 active; call rule not given here
* marks the source's active call; other numbers are inactive results; [ ] = dose if it differs, or a comment.

SMILES | PTPN22 inh 2 | LYP act | EphB4 antag | Rev-RRE block | others
O=C(c1nc2nc(-c3cccs3)cc(C(F)(F)F)n2n1)N1CCN(Cc2ccccc2)CC1 | -1 | 2 | 5 | 10
CCCOc1ccc(-c2nnn(CC(=O)c3ccc4c(c3)OCCO4)n2)cc1 | -5 | 4 | -2 | 13
COc1cccc(NC(=O)c2nn(C)cc2Br)c1 | -6 | 7 | -7 | -1
Cc1cccc(CSc2ncc(CO)n2C)c1 | -41 | 38* | -7 | 6 | LYP act confirm=-4
COc1ccc(C(=O)NCCCN2CCOCC2)cc1OC | -41 | 44* | 7 | 3 | LYP act confirm=6
COc1ccccc1NC(=O)Cc1noc(CSc2nnc(C)s2)n1 | -50 | 46* | -5 | 8 | LYP act confirm=-2
COc1ccc(C2=NN(C(=O)c3cccc([N+](=O)[O-])c3)C(c3cccc([N+](=O)[O-])c3)C2)cc1 (configuration not stated) | 8 | -4 | 5 | 4
Cc1ccc(C2C(C(=O)c3sc(-c4ccccc4)nc3C)=C(O)C(=O)N2CCN(C)C)o1 (configuration not stated) | 9 | -7 | -7 | 1
Cc1ccc2ccccc2c1Cn1c(-n2ccnc2)nc2c1c(=O)n(C)c(=O)n2C | 11 | -9 | 3 | 2
CCOC(=O)c1ccc(N2C(=O)C3CC=CCC3C2=O)cc1 (configuration not stated) | -2 | 5 | -4 | -2
O=c1oc2ccccc2c(Nc2cccc(O)c2)c1[N+](=O)[O-] | 14 | -13 | 1 | 25
CC1=C(C(N)=O)C(c2cccnc2)n2nc(SCc3ccccc3Cl)nc2N1 (configuration not stated) | -48 | 46* | -1 | -2 | LYP act confirm=3
Nc1cc(N)nc(SCC(=O)c2ccccc2)n1 | -40 | 43* | -3 | -3 | LYP act confirm=4
COc1cccc(SCc2noc(C(=O)NCC3CCCO3)c2C(=O)O)c1 (configuration not stated) | -49 | 54* | 3 | -1 | LYP act confirm=2
CC(C(=O)O)N1C(=O)/C(=C/C=C/c2ccco2)SC1=S (configuration not stated) | 25* | -24 | 7 | -167
Cc1cc2nnc(SC3CCCCN(C(=O)c4ccc(F)cc4)C3=O)n2c2ccccc12 (configuration not stated) | 9 | -10 | 4 | 2
Cc1nnc(NC(=O)c2ccccc2F)s1 | -42 | 38* | -5 | 4 | LYP act confirm=6
CC1Oc2ccccc2C=C1/C=C1/SC(N2CCOCC2)=NC1=O (configuration not stated) | -1 | 7 | 2 | 37*
CC1=NCCN1S(=O)(=O)c1cc(Cl)ccc1Cl | -10 | 9 | 1 | 6
CCOC(=O)N1CC=C2C(C#N)=C(N)C(C#N)(C#N)[C@H](c3cccs3)C2C1 (some centres not stated) | 3 | 3 | -6 | 21
C=CCn1c(=O)/c(=C/c2ccc(C)o2)s/c1=C(/C#N)C(=O)c1ccccc1 | 0 | -3 | 2 | 118*[fluorescence artefact?]
O=C1c2ccccc2C(=O)c2c1oc(C(F)(F)F)c2C(=O)c1ccccc1 | 2 | 0 | 4 | 16
CC1CCN(S(=O)(=O)c2cc(Br)cc(C(=O)NC3=NCCS3)c2)CC1 | 6 | -9 | 17* | 17
O=C(CCCC1=NS(=O)(=O)c2ccccc2N1)N1CCN(c2ccccc2)CC1 | -41 | 40* | -2 | 2 | LYP act confirm=3
C/C(N)=C(/C#N)C(=O)CSc1n[nH]c(-c2ccccc2Br)n1 | -3 | 0 | -9 | 4
SMILES | PTPN22 inh 2 | LYP act | EphB4 antag | Rev-RRE block | others
Cc1cccc(NC(=O)C(c2cccc([N+](=O)[O-])c2)N2CCCCC2)c1 (configuration not stated) | -5 | 7 | 7 | 18
COc1ccc(C(=O)N2CCc3cc(OC)c(OC)cc3C2c2cccc([N+](=O)[O-])c2)cc1OC (configuration not stated) | -35 | 39* | -5 | 3 | LYP act confirm=-8
COc1ccc(OCC(=O)OCCN2C(=O)c3ccccc3C2=O)cc1 | 3 | -4 | 3 | -7
COCCn1c(C)cc(C(=O)COc2nc3ccccc3nc2C)c1C | -3 | 1 | 20* | 7
O=S(=O)(Cc1ccccc1)c1cnc2ccccc2n1 | -7 | 4 | 7 | 11
O=C(Nc1ccccc1)c1cccnc1N1CCCC1 | -1 | 2 | -4 | 10
O=C(N1CCOCC1)N1CCN(S(=O)(=O)c2ccccc2)C1 | -13 | 11 | -3 | 1

High-throughput results from PubChem BioAssay.
